According to ChEMBL document CHEMBL1128406, “Effects of tubercidin and its 5'-O-methyl ether on adenosine receptors and mediator release functions in mast cells” (1995):

Experiments:
CHO-K1-BH4 [1] = assay: Compound is tested for cytotoxicity in Chinese hamster ovary cells (CHO-K1-BH4) in the absence of S-9 microsome fraction at concentration 37 micro M; assay type: functional, Cricetulus griseus
In short: (§1)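 CHO-K1-BH4 cells exposed to the test article for 5 h with no exogenous S-9 microsome fraction, then given an overnight recovery period without compound. Relative cytotoxicity was scored afterwards, following the contract lab's CYT/CHO protocol.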

CHO-K1-BH4 [2] = assay: Compound is tested for cytotoxicity in Chinese hamster ovary cells (CHO-K1-BH4) in the absence of S-9 microsome fraction at concentration 3.7 micro M; assay type: functional, Cricetulus griseus; in short: as §1
CHO-K1-BH4 [3] = assay: Compound is tested for cytotoxicity in Chinese hamster ovary cells (CHO-K1-BH4) in the absence of S-9 microsome fraction at concentration 0.4 micro M; assay type: functional, Cricetulus griseus; in short: as §1
CHO-K1-BH4 [4] = assay: Compound is tested for cytotoxicity in Chinese hamster ovary cells (CHO-K1-BH4) in the presence of S-9 microsome fraction at concentration 360 micro M; assay type: functional, Cricetulus griseus
In short: (§2)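 CHO-K1-BH4 cells exposed to the test article for 5 h with an S-9 microsome fraction present, then given an overnight compound-free recovery period. Relative cytotoxicity was assessed after recovery.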

CHO-K1-BH4 [5] = assay: Compound is tested for cytotoxicity in Chinese hamster ovary cells (CHO-K1-BH4) in the presence of S-9 microsome fraction at concentration 37 micro M; assay type: functional, Cricetulus griseus; in short: as §2
Mus musculus = species: Mus musculus; assay: Compound is evaluated for the ability to inhibit the passive cutaneous anaphylaxis (PCA) reaction in mouse in presence of Ag; assay type: functional
CHO-K1-BH4 [6] = assay: Compound is tested for cytotoxicity in Chinese hamster ovary cells (CHO-K1-BH4) in the absence of S-9 microsome fraction at concentration 360 micro M; assay type: functional, Cricetulus griseus; in short: as §1
CHO-K1-BH4 [7] = assay: Compound is tested for cytotoxicity in Chinese hamster ovary cells (CHO-K1-BH4) in the presence of S-9 microsome fraction at concentration 3.7 micro M; assay type: functional, Cricetulus griseus; in short: as §2
CHO-K1-BH4 [8] = assay: Compound is tested for cytotoxicity in Chinese hamster ovary cells (CHO-K1-BH4) in the absence of S-9 microsome fraction at concentration 0 micro M; assay type: functional, Cricetulus griseus; in short: as §1
CHO-K1-BH4 [9] = assay: Compound is tested for cytotoxicity in Chinese hamster ovary cells (CHO-K1-BH4) in the presence of S-9 microsome fraction at concentration 1.1 micro M; assay type: functional, Cricetulus griseus; in short: as §2
CHO-K1-BH4 [10] = assay: Compound is tested for cytotoxicity in Chinese hamster ovary cells (CHO-K1-BH4) in the absence of S-9 microsome fraction at concentration 11 micro M; assay type: functional, Cricetulus griseus; in short: as §1
CHO-K1-BH4 [11] = assay: Compound is tested for cytotoxicity in Chinese hamster ovary cells (CHO-K1-BH4) in the absence of S-9 microsome fraction at concentration 1136 micro M; assay type: functional, Cricetulus griseus; in short: as §1
CHO-K1-BH4 [12] = assay: Compound is tested for cytotoxicity in Chinese hamster ovary cells (CHO-K1-BH4) in the presence of S-9 microsome fraction at concentration 114 micro M; assay type: functional, Cricetulus griseus; in short: as §2
CHO-K1-BH4 [13] = assay: Compound is tested for cytotoxicity in Chinese hamster ovary cells (CHO-K1-BH4) in the presence of S-9 microsome fraction at concentration 0.17 micro M; assay type: functional, Cricetulus griseus; in short: as §2
CHO-K1-BH4 [14] = assay: Compound is tested for cytotoxicity in Chinese hamster ovary cells (CHO-K1-BH4) in the absence of S-9 microsome fraction at concentration 1.1 micro M; assay type: functional, Cricetulus griseus; in short: as §1
CHO-K1-BH4 [15] = assay: Compound is tested for cytotoxicity in Chinese hamster ovary cells (CHO-K1-BH4) in the presence of S-9 microsome fraction at concentration 1136 micro M; assay type: functional, Cricetulus griseus; in short: as §2
CHO-K1-BH4 [16] = assay: Compound is tested for cytotoxicity in Chinese hamster ovary cells (CHO-K1-BH4) in the absence of S-9 microsome fraction at concentration 0.17 micro M; assay type: functional, Cricetulus griseus; in short: as §1
CHO-K1-BH4 [17] = assay: Compound is tested for cytotoxicity in Chinese hamster ovary cells (CHO-K1-BH4) in the presence of S-9 microsome fraction at concentration 11 micro M; assay type: functional, Cricetulus griseus; in short: as §2
CHO-K1-BH4 [18] = assay: Compound is tested for cytotoxicity in Chinese hamster ovary cells (CHO-K1-BH4) in the presence of S-9 microsome fraction at concentration 114*10e-4 micro M; assay type: functional, Cricetulus griseus
In short: (§3)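 CHO-K1-BH4 cells exposed to test article for 5 h, with or without exogenous S-9 microsome fraction, then recovered overnight without compound before relative cytotoxicity was scored.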

CHO-K1-BH4 [19] = assay: Compound is tested for cytotoxicity in Chinese hamster ovary cells (CHO-K1-BH4) in the presence of S-9 microsome fraction at concentration 0.1*10e-4 micro M; assay type: functional, Cricetulus griseus; in short: as §3
CHO-K1-BH4 [20] = assay: Compound is tested for cytotoxicity in Chinese hamster ovary cells (CHO-K1-BH4) in the presence of S-9 microsome fraction at concentration 1.1*10e-4 micro M; assay type: functional, Cricetulus griseus; in short: as §3
CHO-K1-BH4 [21] = assay: Compound is tested for cytotoxicity in Chinese hamster ovary cells (CHO-K1-BH4) in the presence of S-9 microsome fraction at concentration 11.4*10e-4 micro M; assay type: functional, Cricetulus griseus; in short: as §3
CHO-K1-BH4 [22] = assay: Compound is tested for cytotoxicity in Chinese hamster ovary cells (CHO-K1-BH4) in the absence of S-9 microsome fraction at concentration 1.1*10e-4 micro M; assay type: functional, Cricetulus griseus; in short: as §3
CHO-K1-BH4 [23] = assay: Compound is tested for cytotoxicity in Chinese hamster ovary cells (CHO-K1-BH4) in the absence of S-9 microsome fraction at concentration 9 micro M; assay type: functional, Cricetulus griseus; in short: as §3
CHO-K1-BH4 [24] = assay: Compound is tested for cytotoxicity in Chinese hamster ovary cells (CHO-K1-BH4) in the absence of S-9 microsome fraction at concentration 11.4*10e-4 micro M; assay type: functional, Cricetulus griseus; in short: as §3
CHO-K1-BH4 [25] = assay: Compound is tested for cytotoxicity in Chinese hamster ovary cells (CHO-K1-BH4) in the absence of S-9 microsome fraction at concentration 114*10e-4 micro M; assay type: functional, Cricetulus griseus; in short: as §3
CHO-K1-BH4 [26] = assay: Compound is tested for cytotoxicity in Chinese hamster ovary cells (CHO-K1-BH4) in the absence of S-9 microsome fraction at concentration 0.1*10e-4 micro M; assay type: functional, Cricetulus griseus; in short: as §3

Which Inhibition (CHO-K1-BH4 [1]) does the source give for `COC[C@H]1OC(n2ccc3c(N)ncnc32)[C@H](O)[C@@H]1O` (stereo partly drawn) here?
The Inhibition was 30%.

What about the Inhibition (CHO-K1-BH4 [2]) of the same molecule?
Its Inhibition is 12%.

And the Inhibition (CHO-K1-BH4 [3])?
The Inhibition was 0%.

And the Inhibition (CHO-K1-BH4 [4])?
The Inhibition was 99%.

And the Inhibition (CHO-K1-BH4 [5])?
The Inhibition was 36%.

What about the grade (Mus musculus) of the same molecule?
The grade was 1.75.

And the Inhibition (CHO-K1-BH4 [6])?
Its Inhibition is 37%.

What about the Inhibition (CHO-K1-BH4 [7]) of the same molecule?
Its Inhibition is 2%.

And the Inhibition (CHO-K1-BH4 [8])?
The Inhibition was 0%.

With `Nc1ncnc2c1ncn2[C@@H]1O[C@H](CO)[C@@H](O)[C@H]1O` [ADENOSINE] as the molecule, how does the Inhibition (CHO-K1-BH4 [9]) read?
Its Inhibition is 8%.

What about the Inhibition (CHO-K1-BH4 [10]) of the same molecule?
Its Inhibition is 19%.

And the Inhibition (CHO-K1-BH4 [11])?
The Inhibition was 43%.

And the Inhibition (CHO-K1-BH4 [12])?
The Inhibition was 0%.

What about the Inhibition (CHO-K1-BH4 [13]) of the same molecule?
Its Inhibition is 0.04%.

And the Inhibition (CHO-K1-BH4 [14])?
Its Inhibition is 22%.

And the Inhibition (CHO-K1-BH4 [15])?
Its Inhibition is 7%.

What about the Inhibition (CHO-K1-BH4 [16]) of the same molecule?
Its Inhibition is 0%.

And the Inhibition (CHO-K1-BH4 [17])?
Its Inhibition is 0%.

How did the Inhibition (CHO-K1-BH4 [18]) turn out when `Nc1ncnc2c1ccn2[C@@H]1O[C@H](CO)[C@@H](O)[C@H]1O` [TUBERCIDIN] was run?
Its Inhibition is 100%.

What about the Inhibition (CHO-K1-BH4 [19]) of the same molecule?
Its Inhibition is 4%.

What about the Inhibition (CHO-K1-BH4 [20]) of the same molecule?
Its Inhibition is 9%.

And the Inhibition (CHO-K1-BH4 [21])?
Its Inhibition is 80%.

And the Inhibition (CHO-K1-BH4 [22])?
Its Inhibition is 16%.

And the grade (Mus musculus)?
Its grade is 1.17.

And the Inhibition (CHO-K1-BH4 [23])?
Its Inhibition is 11%.

What about the Inhibition (CHO-K1-BH4 [24]) of the same molecule?
Its Inhibition is 92%.

And the Inhibition (CHO-K1-BH4 [25])?
Its Inhibition is 100%.

What about the Inhibition (CHO-K1-BH4 [26]) of the same molecule?
The Inhibition was 10%.
